DNMT1 block – DNMT1 (human) enzyme inhibition; inhibition (reported as % activation of signal), % at 10 µM; P26358; actives 0.83% (n = 360,000); DNMT1 molecular beacon, Hinp1I cleavage, fluorescence; in the data active = inhibition above about 50%
Scp1 inh – inhibitors of human Scp-1 phosphatase; Q9GZU7; Recombinant Scp1, phosphopeptide, malachite green phosphate absorbance; inhibition, % at 20 µM; actives 0.88% (n = 340,000);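 active = inhibition above about 50% at 20 µM, limit read from the data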
Target sequence (Q9GZU7 76-261 limits assumed): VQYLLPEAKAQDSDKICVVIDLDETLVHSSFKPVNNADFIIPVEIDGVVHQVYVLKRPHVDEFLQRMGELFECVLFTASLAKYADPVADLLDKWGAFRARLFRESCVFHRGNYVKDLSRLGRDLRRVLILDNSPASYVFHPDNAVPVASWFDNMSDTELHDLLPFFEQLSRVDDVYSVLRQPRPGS
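Test system: SCP-1 phosphatase catalytic domain, residues 76-261 | Compound dosing: One concentration, 20 µM, with 1.0% DMSO | Schedule: 45 min room-temperature reaction, 5 min colour, 30 min stabiliser | Detection: Absorbance at 630 nm | Read-out basis: % inhibition of SCP-1 phosphate liberation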
LMPTP block – LMPTP (human) inhibition; P24666; recombinant LMPTP-A, OMFP fluorogenic substrate, fluorescence intensity; inhibition, % at 20 µM; actives 0.22% (n = 360,000); AID 651560;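 active = compounds that cut the enzyme signal by at least half of the control window in the single-dose screen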
Target sequence (P24666 whole entry, looked up): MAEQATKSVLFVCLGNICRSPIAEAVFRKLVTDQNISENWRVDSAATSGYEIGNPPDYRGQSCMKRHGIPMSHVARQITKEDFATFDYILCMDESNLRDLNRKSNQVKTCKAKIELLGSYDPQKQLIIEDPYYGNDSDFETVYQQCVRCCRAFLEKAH
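Test system: LMPTP-A, protein tyrosine phosphatase of low molecular weight; Input: 0.625 nM enzyme; Incubation: 50 min dark incubation at room temperature; Signal: endpoint fluorescence intensity from OMFP dephosphorylation; Read-out basis: % inhibition versus control wells.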
HKDC1 inhibitor – inhibitors of human hexokinase HKDC1; Q2TB90; recombinant HKDC1, G6PDH/diaphorase resazurin coupled fluorescence; inhibition, % at 20 µM; actives 0.16% (n = 340,000); AID 493160;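 active = inhibition above about 35% when tested at 20 µM, limit read from the data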
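Test system: recombinant HKDC1 (HK5) hexokinase enzyme, produced in-house; Amount: enzyme 5 µg/mL final; Buffer or medium: Tris pH 8.0 buffer with MgCl2, Tween-20, BSA, BME; Reagent: glucose and ATP substrates; Doses: 20 µM test compound, 1% DMSO; Incubation: 90 min reaction incubation at room temperature, dark; Detection: resorufin fluorescence at 613 nm.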
STEP inh – STEP (human) phosphatase inhibition; AID 588621; recombinant STEP, OMFP fluorogenic substrate, fluorescence; inhibition, % at 20 µM; P54829; actives 0.25% (n = 360,000);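 active = inhibition at 20 µM, scaled per plate between control wells, above about 37%, limit read from the data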
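Material: STEP (striatal-enriched tyrosine phosphatase) enzyme, cell-free; Compound dosing: 20 µM single dose in 1% DMSO; Technique: fluorescence read at 480 nm ex / 540 nm em; Times: reaction 20 min, ambient temperature; Medium: 50 mM Bis-Tris pH 6.0 with 2.5 mM DTT and 0.005% Tween 20; Also added: OMFP at 25 µM.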
SUMO1-SIM PPI – alters human SUMO1 binding to SIM partners. inhibition, % at 20 µM. actives 0.33% (n = 360,000). P63165. SUMO1 binding to a labelled peptide, TR-FRET, 1 h; in the data active = inhibition above about 37%
Target sequence (P63165 whole entry, looked up): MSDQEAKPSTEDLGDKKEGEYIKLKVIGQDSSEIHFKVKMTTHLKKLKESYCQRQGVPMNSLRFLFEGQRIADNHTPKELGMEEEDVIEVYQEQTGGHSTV
DNMT1 inh conf – DNMT1 inhibition confirmation, single concentration | shares compounds with DNMT1 block | DNMT1 molecular beacon HinP1I cleavage, fluorescence | inhibition, % at 10 µM | actives 8% (n = 2,300);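 active = average inhibition of at least 30% in the single-concentration confirmation test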
Beacon interf – counter-screen for DNMT1 inhibitors: spectral interference | activation (fluorescence interference), % at 10 µM | shares compounds with DNMT1 block | actives 1% (n = 2,300) | DNMT1 molecular beacon spectral interference counterscreen, fluorescence 485/520;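 active = activation of at least 30% at 10 µM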;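 note: DNMT1 catalytic domain with a HinP1I cleavage step and a FAM/dabcyl DNA beacon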
Of the large screens only hits and unclear results are named; the others gave an inactive call (follow-up assays come after a bar, where shown). Most compounds without a hit are left out; they make up all but 1.8% or so of the library.

Cc1cc(C)n2c(Br)c(CSc3nc4ccccc4o3)nc2n1	DNMT1 block 59 | DNMT1 inh conf inactive | Beacon interf inactive
CCCCN1CCCCC1(C)C(=O)NCc1cccs1 (stereo not drawn)	none (no result: Scp1 inh, HKDC1 inhibitor)
Cc1cc(S(=O)(=O)N2CCCC2)ccc1OCC(=O)N1CCCCC1	none
Nc1nccc(SCc2ccc(Cl)cc2Cl)n1	none
CC(C)N(C(=O)[C@H]1C[C@H](CC(=O)NCCN2CCOCC2)C(=O)N2CCc3c([nH]c4ccc(Cl)cc34)[C@]12C)C(C)C	none
CCOC(=O)c1c(NC(C)=O)sc2c(OCC(O)CN(CC)CC)c(Br)ccc12 (stereo not drawn)	DNMT1 block 76 | DNMT1 inh conf inactive | Beacon interf inactive
S=C(Nc1ccc(Cl)cc1)Nc1ccc2c(c1)OCCO2	DNMT1 block 72 | DNMT1 inh conf inactive | Beacon interf inactive
C=C/C(C)=C/C[C@H]1C(=C)CCC2[C@](C)(C(=O)O)CCC[C@@]21C (stereo partly drawn)	DNMT1 block 89 | DNMT1 inh conf inactive | Beacon interf inactive
CCN(Cc1ccccc1)C(=O)C1CCN(S(=O)(=O)c2ccc3c(c2)OCCO3)CC1	none
COc1ccc(-n2c(SCC(=O)N3CCc4ccccc43)nnc2-c2c[nH]c3ccccc23)cc1	DNMT1 block 67 | DNMT1 inh conf inactive | Beacon interf inactive
COc1ccc(OC)c(CCNC(=O)c2cccc(NC(=O)C3=C(C)OCCS3)c2)c1	none
O=C(O)c1ccccc1C(=O)OCC1CCC(=NO)CC1 (stereo not drawn)	none (no result: Scp1 inh, HKDC1 inhibitor)
Cn1nc(CC(=O)NC2CCCCCCCCCCC2)c2ccccc2c1=O	DNMT1 block 69 | DNMT1 inh conf inactive | Beacon interf inactive
CCCC1=NN2C(=N)/C(=C\c3ccc(SCc4ccco4)o3)C(=O)N=C2S1	DNMT1 block 105, Scp1 inh 81, LMPTP block 51, SUMO1-SIM PPI 50 | DNMT1 inh conf inactive | Beacon interf inactive
Cn1cc(CN2CCC(C(=O)N3CCCCC3)CC2)c(-c2ccccc2F)n1	none
O=C(C1COc2ccccc2O1)N1CCc2ccccc21 (stereo not drawn)	DNMT1 block 58, Scp1 inh 74 | DNMT1 inh conf inactive | Beacon interf inactive
COc1ccc(C(CNC(=O)COc2ccccc2C#N)N2CCOCC2)cc1 (stereo not drawn)	DNMT1 block 104 | DNMT1 inh conf inactive | Beacon interf inactive
CCOc1ccc(C(=O)NCC(=O)N2CCC3CCCCC3C2)cc1OCC (stereo not drawn)	none
O=[N+]([O-])c1ccc2c([N+](=O)[O-])ccc3c2c1CC3	DNMT1 block 73 (no result: Scp1 inh, HKDC1 inhibitor) | DNMT1 inh conf inactive | Beacon interf inactive
C/C(CC(=O)NC12CC3CC(CC(C3)C1)C2)=N\NC(=O)c1cnccn1	none
Cc1ccc(S(=O)(=O)/N=C2/NC(=O)/C(=C\c3cc(Br)cc(Br)c3O)S2)cc1	none
O=C(Nc1c(-c2ccccc2)nc2ccccn12)c1cccc(F)c1	none
Cc1cccc(C)c1NC(=O)CN(C)C(=O)c1ccc2c(=O)n3c(nc2c1)CCC3	none
COc1ccc(/C=N/NC(=O)c2nc(Cl)c(Cl)c(N)c2Cl)cc1COc1ccc(F)cc1F	DNMT1 block 53 | DNMT1 inh conf inactive | Beacon interf inactive
O=[N+]([O-])c1ccc2[nH]ccc2c1	none (no result: DNMT1 block, Scp1 inh, HKDC1 inhibitor, STEP inh)
N#Cc1c(Cl)nc(N/N=C/c2ccccc2)c(Cl)c1Cl	none
NC(=S)NN=Cc1nccc2ccccc12	none
C=CCn1c(SCC(=O)NC2CCCC2)nc2ccccc21	DNMT1 block 70 (no result: Scp1 inh, HKDC1 inhibitor) | DNMT1 inh conf inactive | Beacon interf inactive
CC1CCN(C2=NN3C(=N)/C(=C\c4ccc(OC(=O)c5ccco5)cc4)C(=O)N=C3S2)CC1	none
CCCCCOc1ccc(C(=O)CCC(=O)NC(C)c2ccc(S(N)(=O)=O)cc2)cc1 (stereo not drawn)	DNMT1 block 75 | DNMT1 inh conf inactive | Beacon interf inactive
Cc1ccc(C)c(/C(O)=C2/C(=O)C(=O)N(CCN3CCOCC3)C2c2ccco2)c1 (stereo not drawn)	DNMT1 block 83 | DNMT1 inh conf inactive | Beacon interf inactive
O=C(NCCOc1ccc(F)cc1)C1CCC(=O)N(CCN2CCOCC2)C1 (stereo not drawn)	none
CCOc1cccc(C=NNc2ccc(S(=O)(=O)Nc3ccccc3C(=O)O)cc2[N+](=O)[O-])c1O	none
Cn1nc(C(=O)NC2CCCCC2)c2ccccc2c1=O	none
CCCNC(=O)c1ccc2c(=O)n(Cc3ccco3)c(=S)[nH]c2c1	none
COc1ccc(C(CC(=O)N2CCOCC2)c2c(OC)cc(OC)c3c(-c4ccccc4)cc(=O)oc23)cc1 (stereo not drawn)	DNMT1 block 74 | DNMT1 inh conf inactive | Beacon interf inactive
O=C(C[C@H]1C/C=C\C[C@H](Cc2ccc(F)cc2)C(=O)O[C@@H](c2ccccc2)CNC1=O)N[C@@H](CO)Cc1ccccc1	DNMT1 block 63 | DNMT1 inh conf inactive | Beacon interf inactive
Cc1ccccc1NC(=O)COC(=O)c1ccc(CSc2ccc(Cl)cc2)cc1	DNMT1 block 52 | DNMT1 inh conf inactive | Beacon interf inactive
CC(=O)[C@@]1(O)CC[C@H]2[C@@H]3C[C@H](C)C4=CC(=O)C=C[C@]4(C)[C@@]3(F)[C@@H](O)C[C@@]21C	DNMT1 block 80 | DNMT1 inh conf inactive | Beacon interf inactive
CCc1ccc(NC(=O)Cn2cccc2)cc1	none
CCOc1ccc(NC(=O)CN(C)C(=O)c2c(-c3ccccc3)noc2C)cc1OCC	none
COc1cc2ccc(CC(N)=O)cc2cc1OC	DNMT1 block 52 (no result: Scp1 inh, HKDC1 inhibitor) | DNMT1 inh conf inactive | Beacon interf inactive
C=CC[C@@H](CC(=O)N[C@H](CO)Cc1ccccc1)C(=O)NC[C@@H](OC(=O)[C@@H](CC=C)Cc1ccc(F)cc1)c1ccccc1	DNMT1 block 77 | DNMT1 inh conf inactive | Beacon interf inactive
CN(CC1CCCO1)S(=O)(=O)c1ccc(C(=O)Nc2nc3cc4c(cc3s2)OCO4)cc1 (stereo not drawn)	DNMT1 block 64 | DNMT1 inh conf inactive | Beacon interf inactive
C=CCn1c(SCC(=O)N2CCCC2)nc2scc(-c3cccs3)c2c1=O	none
CCCC(=O)Nc1ccc2nc(SCC(=O)Nc3ccc(N4CCOCC4)c(Cl)c3)sc2c1	none
O=C(COc1cc(O)c2c(=O)cc(-c3ccccc3)oc2c1)c1ccc(F)cc1	DNMT1 block 54 | DNMT1 inh conf inactive | Beacon interf inactive
Cc1cccc(NC(=O)CSCC(=O)Nc2ccccc2N2CCCCC2)c1	DNMT1 block 94 | DNMT1 inh conf inactive | Beacon interf inactive

High-throughput results as filed in PubChem BioAssay.
